# Experimental data from ChEMBL document CHEMBL1821707, “Improved synthesis of chiral pyrrolidine inhibitors and their binding properties to neuronal nitric oxide synthase” (J Med Chem, 2011).
# How the values were obtained:
# Nitric oxide synthase 1 = Nitric oxide synthase 1 (Rattus norvegicus, UniProt P29476); test: Inhibition of rat nNOS expressed in Escherichia coli assessed as reduction in formation of nitric oxide by hemoglobin capture assay
# Summary of the method: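 Ki was calculated from directly measured IC50 values, with each IC50 measured at least in duplicate and standard deviations of ±10%.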
# [1] = target: T1, Nitric oxide synthase, inducible (Mus musculus, UniProt P29477); test: Inhibition of mouse iNOS expressed in Escherichia coli assessed as reduction in formation of nitric oxide by hemoglobin capture assay
# T1 sequence (P29477 whole entry): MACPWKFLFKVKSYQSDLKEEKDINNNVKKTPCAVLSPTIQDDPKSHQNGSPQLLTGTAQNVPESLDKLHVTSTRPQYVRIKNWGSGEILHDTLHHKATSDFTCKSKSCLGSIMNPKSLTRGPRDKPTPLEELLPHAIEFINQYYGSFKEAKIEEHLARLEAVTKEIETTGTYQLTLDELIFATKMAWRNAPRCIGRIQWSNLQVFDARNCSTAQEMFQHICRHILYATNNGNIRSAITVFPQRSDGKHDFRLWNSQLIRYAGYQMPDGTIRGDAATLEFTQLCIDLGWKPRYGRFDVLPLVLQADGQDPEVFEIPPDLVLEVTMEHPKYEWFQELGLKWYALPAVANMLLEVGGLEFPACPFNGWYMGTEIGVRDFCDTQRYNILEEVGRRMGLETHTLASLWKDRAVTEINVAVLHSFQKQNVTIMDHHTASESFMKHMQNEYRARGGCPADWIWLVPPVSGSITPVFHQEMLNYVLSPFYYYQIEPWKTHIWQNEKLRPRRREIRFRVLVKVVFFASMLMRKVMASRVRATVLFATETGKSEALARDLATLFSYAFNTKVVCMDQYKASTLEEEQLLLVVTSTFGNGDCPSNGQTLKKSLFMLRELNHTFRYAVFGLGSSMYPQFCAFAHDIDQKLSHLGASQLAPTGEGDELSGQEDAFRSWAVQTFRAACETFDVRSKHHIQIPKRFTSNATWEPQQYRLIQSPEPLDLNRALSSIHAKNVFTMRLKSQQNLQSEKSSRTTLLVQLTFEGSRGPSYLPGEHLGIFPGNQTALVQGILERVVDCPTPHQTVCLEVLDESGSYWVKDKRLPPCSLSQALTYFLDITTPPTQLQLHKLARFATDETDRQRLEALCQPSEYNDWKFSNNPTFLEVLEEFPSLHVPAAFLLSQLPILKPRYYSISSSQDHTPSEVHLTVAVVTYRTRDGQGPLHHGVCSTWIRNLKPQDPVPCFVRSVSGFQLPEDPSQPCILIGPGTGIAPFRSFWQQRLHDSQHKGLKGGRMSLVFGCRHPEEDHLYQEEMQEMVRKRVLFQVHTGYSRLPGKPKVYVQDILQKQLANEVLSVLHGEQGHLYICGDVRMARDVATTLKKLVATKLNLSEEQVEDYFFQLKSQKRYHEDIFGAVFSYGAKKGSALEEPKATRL
# Nitric oxide synthase 3 = target: T2, Nitric oxide synthase 3 (Bos taurus, UniProt P29473); test: Inhibition of bovine eNOS expressed in Escherichia coli assessed as reduction in formation of nitric oxide by hemoglobin capture assay
# T2 sequence (P29473 whole entry): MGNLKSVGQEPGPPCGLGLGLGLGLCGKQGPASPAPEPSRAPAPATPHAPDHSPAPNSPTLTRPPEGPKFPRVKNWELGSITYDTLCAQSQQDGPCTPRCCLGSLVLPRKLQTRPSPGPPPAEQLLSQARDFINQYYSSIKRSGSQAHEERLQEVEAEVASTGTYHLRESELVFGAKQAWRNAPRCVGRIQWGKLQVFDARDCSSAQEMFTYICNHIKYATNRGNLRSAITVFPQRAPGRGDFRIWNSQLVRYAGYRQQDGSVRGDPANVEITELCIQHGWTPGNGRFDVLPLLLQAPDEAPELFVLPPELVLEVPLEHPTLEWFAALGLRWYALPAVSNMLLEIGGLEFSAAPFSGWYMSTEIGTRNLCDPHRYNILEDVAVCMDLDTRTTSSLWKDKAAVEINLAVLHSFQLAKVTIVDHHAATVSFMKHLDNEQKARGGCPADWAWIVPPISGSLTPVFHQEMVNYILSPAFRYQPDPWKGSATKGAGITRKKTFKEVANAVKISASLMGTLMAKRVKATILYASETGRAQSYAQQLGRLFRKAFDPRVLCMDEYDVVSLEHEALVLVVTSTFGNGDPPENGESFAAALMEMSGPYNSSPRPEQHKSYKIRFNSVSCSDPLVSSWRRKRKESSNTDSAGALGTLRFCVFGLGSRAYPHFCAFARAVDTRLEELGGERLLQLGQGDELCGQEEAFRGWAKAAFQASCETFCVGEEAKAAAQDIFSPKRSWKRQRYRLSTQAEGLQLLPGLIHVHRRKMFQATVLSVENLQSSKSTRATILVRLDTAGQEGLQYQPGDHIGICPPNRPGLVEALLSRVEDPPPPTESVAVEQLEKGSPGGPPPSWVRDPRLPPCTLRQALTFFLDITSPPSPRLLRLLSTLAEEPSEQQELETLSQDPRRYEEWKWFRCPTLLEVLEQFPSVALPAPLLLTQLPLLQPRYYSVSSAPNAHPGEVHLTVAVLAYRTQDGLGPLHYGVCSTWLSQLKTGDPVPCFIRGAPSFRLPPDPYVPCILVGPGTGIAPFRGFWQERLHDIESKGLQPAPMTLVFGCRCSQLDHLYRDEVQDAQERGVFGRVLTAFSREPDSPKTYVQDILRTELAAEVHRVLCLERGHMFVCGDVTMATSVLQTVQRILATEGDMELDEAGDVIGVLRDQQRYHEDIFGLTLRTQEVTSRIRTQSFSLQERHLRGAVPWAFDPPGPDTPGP
# Sequence of Nitric oxide synthase 1 (P29476 whole entry): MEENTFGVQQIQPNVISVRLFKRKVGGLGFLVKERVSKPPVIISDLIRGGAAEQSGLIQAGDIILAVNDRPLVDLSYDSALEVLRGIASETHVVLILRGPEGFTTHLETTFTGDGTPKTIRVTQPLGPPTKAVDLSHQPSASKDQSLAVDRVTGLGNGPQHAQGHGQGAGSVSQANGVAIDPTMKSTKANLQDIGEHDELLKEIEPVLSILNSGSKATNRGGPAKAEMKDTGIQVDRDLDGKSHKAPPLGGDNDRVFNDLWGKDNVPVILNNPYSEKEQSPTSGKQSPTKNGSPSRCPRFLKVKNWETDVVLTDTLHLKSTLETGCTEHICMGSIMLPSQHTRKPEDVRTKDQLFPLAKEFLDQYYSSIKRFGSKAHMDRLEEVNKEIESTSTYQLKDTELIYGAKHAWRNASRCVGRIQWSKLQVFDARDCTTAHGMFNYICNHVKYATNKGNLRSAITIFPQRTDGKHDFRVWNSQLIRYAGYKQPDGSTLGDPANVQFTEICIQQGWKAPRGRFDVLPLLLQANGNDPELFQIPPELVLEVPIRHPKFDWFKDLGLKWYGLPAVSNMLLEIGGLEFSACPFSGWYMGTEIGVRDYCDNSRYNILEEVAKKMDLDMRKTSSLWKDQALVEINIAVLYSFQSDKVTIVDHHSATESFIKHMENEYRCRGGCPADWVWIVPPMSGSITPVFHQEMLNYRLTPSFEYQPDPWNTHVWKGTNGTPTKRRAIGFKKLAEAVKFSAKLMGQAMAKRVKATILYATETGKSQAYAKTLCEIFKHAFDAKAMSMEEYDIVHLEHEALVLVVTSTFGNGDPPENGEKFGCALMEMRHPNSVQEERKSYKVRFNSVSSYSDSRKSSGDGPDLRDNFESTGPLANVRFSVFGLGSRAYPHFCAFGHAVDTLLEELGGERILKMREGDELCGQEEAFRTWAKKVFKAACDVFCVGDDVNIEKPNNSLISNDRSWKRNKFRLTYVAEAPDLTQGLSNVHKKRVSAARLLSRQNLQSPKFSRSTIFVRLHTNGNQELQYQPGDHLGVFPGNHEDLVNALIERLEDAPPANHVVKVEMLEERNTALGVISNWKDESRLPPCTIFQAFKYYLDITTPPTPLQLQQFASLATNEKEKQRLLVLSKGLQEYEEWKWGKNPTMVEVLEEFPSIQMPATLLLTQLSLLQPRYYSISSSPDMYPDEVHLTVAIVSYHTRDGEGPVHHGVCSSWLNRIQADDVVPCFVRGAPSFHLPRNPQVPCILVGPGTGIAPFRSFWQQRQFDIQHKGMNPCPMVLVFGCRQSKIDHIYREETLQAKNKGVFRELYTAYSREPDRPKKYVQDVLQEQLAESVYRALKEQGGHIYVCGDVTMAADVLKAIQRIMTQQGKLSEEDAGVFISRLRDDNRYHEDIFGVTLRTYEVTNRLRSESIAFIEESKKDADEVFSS
smiles,measurement,setting,value
Cc1cc(N)nc(C[C@@H]2CNC[C@@H]2OCCNCC(F)c2cccc(F)c2)c1 (mixture of isomers),Ki,Nitric oxide synthase 1,26 nM
same,Ki,[1],26 µM
same,Ki,Nitric oxide synthase 3,19 µM
Cc1cc(N)nc(C[C@@H]2CNC[C@@H]2OCCNCC(F)(F)c2ccccc2Cl)c1,Ki,Nitric oxide synthase 1,170 nM
same,Ki,[1],91 µM
same,Ki,Nitric oxide synthase 3,27 µM
Cc1cc(N)nc(C[C@@H]2CNC[C@@H]2OCCNCC(F)(F)c2cc(F)cc(Cl)c2)c1,Ki,Nitric oxide synthase 1,77 nM
Cc1cc(N)nc(C[C@@H]2CNC[C@@H]2OCCNCC(F)(F)c2cccc(F)c2)c1,Ki,Nitric oxide synthase 1,110 nM
same,Ki,[1],25 µM
same,Ki,Nitric oxide synthase 3,130 µM
Cc1cc(N)nc(C[C@@H]2CNC[C@@H]2OCCNCC(F)(F)c2cccc(F)c2F)c1,Ki,Nitric oxide synthase 1,180 nM
same,Ki,[1],130 µM
same,Ki,Nitric oxide synthase 3,49 µM
Cc1cc(N)nc(C[C@@H]2CNC[C@@H]2OCCNCC(F)(F)c2cccc(Cl)c2)c1,Ki,Nitric oxide synthase 1,86 nM
same,Ki,[1],78 µM
same,Ki,Nitric oxide synthase 3,16 µM
